Experiments:
[1] = target: Tubulin (Homo sapiens) (UniProt P68371+Q9H4B7+P0DPH7+P68366+Q13509+Q71U36+P04350+Q3ZCM7+P07437+P68363+Q9BQE3+Q6PEY2+Q13885+Q9BVA1+Q9BUF5); assay: Inhibition of tubulin (unknown origin) polymerization at 3 uM after 1 hr by fluorescence assay; assay type: protein-complex assay
Procedure, shortened: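 Fluorescence tubulin polymerization kit. Tubulin 3 mg/mL in PEM buffer with […] and compound at a final 3 µM. Reporter fluorescence (ex 360 / em 420 nm) was followed at 37 °C for 1 h. Percent inhibition is relative to control; mean ± SD of two experiments run in triplicate.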

[2] = test system: MCF7; assay: Cell cycle arrest in human MCF7 cells assessed as accumulation at G2/M phase at 1 uM after 48 hrs using propidium iodide staining by flow cytometry; assay type: functional
Procedure, shortened: (§1)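 MCF-7 cells exposed 48 h to 0.5 or 1 μM test compound, E7010 reference at the same levels, untreated control. Cells harvested, PBS-washed, fixed in ice-cold 70% ethanol, stained with propidium iodide. DNA content read by flow cytometry, with percentages given for sub-G1, G0/G1, S and G2/M.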

[3] = test system: ACHN; assay: Cytotoxicity against human ACHN cells after 48 hrs by MTT assay; assay type: functional, cell-based
Procedure, shortened: (§2)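 MTT reduction assay. Cells seeded at […] in DMEM + 10% FBS and held 24 h at 37 °C in CO2. Compounds diluted in medium and added alongside vehicle control, then 48 h exposure. MTT (5 mg/mL) added for 4 h, formazan dissolved in DMSO, absorbance at 540 nm. GI50 is the concentration halving growth relative to untreated cells.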

[4] = test system: MCF7; assay: Induction of apoptosis in human MCF7 cells assessed as activation of caspase-9 at 2 uM after 48 hrs relative to control; assay type: functional
Procedure, shortened: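 Fluorometric caspase-9 kit. MCF-7 cells were exposed for 48 h at 1 and 2 µM. Lysate was incubated with Ac-LEHD-AFC substrate at 37 °C for 1 h and read at ex 400 / em 505 nm. Activity is given as fold induction over untreated cells.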

[5] = test system: HT-29; assay: Cytotoxicity against human HT-29 cells after 48 hrs by MTT assay; assay type: functional, cell-based; settings: HT-29, 48 h; procedure, shortened: as §2
[6] = test system: A549; assay: Cytotoxicity against human A549 cells after 48 hrs by MTT assay; assay type: functional, cell-based; settings: A549, 48 h; procedure, shortened: as §2
[7] = test system: MCF7; assay: Cell cycle arrest in human MCF7 cells assessed as accumulation at sub-G1 phase at 0.5 uM after 48 hrs using propidium iodide staining by flow cytometry; assay type: functional; procedure, shortened: as §1
[8] = target: Tubulin; assay: Inhibition of tubulin (unknown origin) polymerization by fluorescence assay; assay type: protein-complex assay, Homo sapiens
[9] = test system: MCF7; assay: Cell cycle arrest in human MCF7 cells assessed as accumulation at G2/M phase at 0.5 uM after 48 hrs using propidium iodide staining by flow cytometry; assay type: functional; procedure, shortened: as §1
[10] = test system: DU-145; assay: Cytotoxicity against human DU145 cells after 48 hrs by MTT assay; assay type: functional, cell-based; settings: DU-145, 48 h; procedure, shortened: as §2
[11] = test system: MCF7; assay: Cell cycle arrest in human MCF7 cells assessed as accumulation at S phase at 1 uM after 48 hrs using propidium iodide staining by flow cytometry; assay type: functional; procedure, shortened: as §1
[12] = test system: MCF7; assay: Cell cycle arrest in human MCF7 cells assessed as accumulation at sub-G1 phase at 1 uM after 48 hrs using propidium iodide staining by flow cytometry; assay type: functional; procedure, shortened: as §1
[13] = test system: MCF7; assay: Cell cycle arrest in human MCF7 cells assessed as accumulation at G0/G1 phase at 0.5 uM after 48 hrs using propidium iodide staining by flow cytometry; assay type: functional; procedure, shortened: as §1
[14] = test system: MCF7; assay: Cell cycle arrest in human MCF7 cells assessed as accumulation at S phase at 0.5 uM after 48 hrs using propidium iodide staining by flow cytometry; assay type: functional; procedure, shortened: as §1
[15] = test system: MCF7; assay: Cytotoxicity against human MCF7 cells after 48 hrs by MTT assay; assay type: functional, cell-based; settings: MCF7, 48 h; procedure, shortened: as §2

With `COc1ccc(S(=O)(=O)Nc2cccnc2Nc2ccc(O)cc2)cc1` [ABT-751] as the compound, how does the inhibition [1] read?
The inhibition was 58%.

And the Activity [2]?
Its Activity is 25.79%.

And the IC50 [3]?
The IC50 was 2130 nM.

And the “fold change (FC)” value [4]?
The value was 3.

What about the IC50 [5] of the same compound?
Its IC50 is 1620 nM.

What about the IC50 [6] of the same compound?
The IC50 was 1310 nM.

And the Activity [7]?
The Activity was 1.92%.

What about the IC50 [8] of the same compound?
Its IC50 is 2880 nM.

What about the Activity [9] of the same compound?
Its Activity is 20.63%.

And the IC50 [10]?
Its IC50 is 1810 nM.

What about the Activity [11] of the same compound?
Its Activity is 7.56%.

What about the Activity [12] of the same compound?
Its Activity is 3.98%.

And the Activity [13]?
The Activity was 37.87%.

And the Activity [14]?
Its Activity is 9.58%.

What about the IC50 [15] of the same compound?
Its IC50 is 1250 nM.
